Results taken from ChEMBL document CHEMBL4665666, “Discovery and characterization of trypanocidal cysteine protease inhibitors from the 'malaria box'” (Eur J Med Chem, 2019).

What was measured:
[1] = molecular target: Rhodesain (Trypanosoma brucei rhodesiense) (UniProt Q95PM0); test: Inhibition of recombinant Trypanosoma brucei rhodesain expressed in Pichia pastoris at 0.5 uM using Z-FR-AMC as substrate and measured at 12 sec interval for 5 mins without preincubation by fluorimetric analysis relative to control
Sequence of Rhodesain (Trypanosoma brucei rhodesiense) (Q95PM0 1-450): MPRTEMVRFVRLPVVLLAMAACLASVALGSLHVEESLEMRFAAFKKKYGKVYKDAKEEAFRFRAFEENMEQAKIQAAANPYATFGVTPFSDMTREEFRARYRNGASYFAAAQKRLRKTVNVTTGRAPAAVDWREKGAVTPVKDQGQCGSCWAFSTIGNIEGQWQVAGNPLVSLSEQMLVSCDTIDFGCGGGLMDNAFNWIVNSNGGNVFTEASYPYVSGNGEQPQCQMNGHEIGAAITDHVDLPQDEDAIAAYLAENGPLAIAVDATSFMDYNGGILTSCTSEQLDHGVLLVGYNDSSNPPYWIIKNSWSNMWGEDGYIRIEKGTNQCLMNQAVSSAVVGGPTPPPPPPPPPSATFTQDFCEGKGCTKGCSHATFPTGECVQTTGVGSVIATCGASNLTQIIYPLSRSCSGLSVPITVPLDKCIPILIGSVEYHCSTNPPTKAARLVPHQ
Procedure, shortened: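 Recombinant rhodesain or cruzain (1 nM) in 0.1 M sodium acetate pH 5.5, 0.01% Triton X-100, 1 mM β-mercaptoethanol. Compound at a single concentration, either without or after 10 min enzyme pre-incubation. Z-FR-AMC 2.5 µM, read at 340/440 nm every 12 s for 5 min. Inhibition is relative to DMSO, with E-64 as positive control. Done in duplicate (primary screen) or triplicate.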

[2] = molecular target: T1, cathepsin S (Homo sapiens, UniProt P25774); test: Inhibition of recombinant human cathepsin S expressed in Escherichia coli at 1 uM using Z-VVR-AMC as substrate and measured after 15 mins without preincubation by microplate reader based assay relative to control; conditions: probe Z-VVR-AMC
T1 sequence (P25774 whole entry): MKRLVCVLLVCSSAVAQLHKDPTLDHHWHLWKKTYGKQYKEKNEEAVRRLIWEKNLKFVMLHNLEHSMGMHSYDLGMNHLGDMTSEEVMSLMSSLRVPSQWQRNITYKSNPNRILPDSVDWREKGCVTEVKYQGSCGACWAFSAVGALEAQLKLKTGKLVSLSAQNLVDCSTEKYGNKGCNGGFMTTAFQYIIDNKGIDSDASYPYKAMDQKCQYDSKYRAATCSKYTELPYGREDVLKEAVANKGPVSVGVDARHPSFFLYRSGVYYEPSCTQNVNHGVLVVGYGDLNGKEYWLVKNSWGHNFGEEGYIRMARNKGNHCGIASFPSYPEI

[3] = molecular target: T1, cathepsin S; test: Inhibition of recombinant human cathepsin S expressed in Escherichia coli at 1 uM using Z-VVR-AMC as substrate preincubated for 10 mins followed by substrate addition and measured after 15 mins by microplate reader based assay relative to control; conditions: probe Z-VVR-AMC, in the assay text read “preincubated for 5 mins” for “preincubated for 10 mins”, time 20 min
Procedure, shortened: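 Run with or without 5 min compound–enzyme pre-incubation. AMC fluorescence at 380/460 nm over 15 min. Inhibition relative to DMSO (2% final); E64 1 µM as positive control. Two independent experiments, each in triplicate.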

[4] = molecular target: T2, cathepsin B (Rattus norvegicus, UniProt P00787); test: Inhibition of rat cathepsin B at 1 uM using Z-FR-AMC as substrate measured after 15 mins without preincubation by microplate reader based assay relative to control; conditions: probe Z-FR-AMC
T2 sequence (P00787 whole entry): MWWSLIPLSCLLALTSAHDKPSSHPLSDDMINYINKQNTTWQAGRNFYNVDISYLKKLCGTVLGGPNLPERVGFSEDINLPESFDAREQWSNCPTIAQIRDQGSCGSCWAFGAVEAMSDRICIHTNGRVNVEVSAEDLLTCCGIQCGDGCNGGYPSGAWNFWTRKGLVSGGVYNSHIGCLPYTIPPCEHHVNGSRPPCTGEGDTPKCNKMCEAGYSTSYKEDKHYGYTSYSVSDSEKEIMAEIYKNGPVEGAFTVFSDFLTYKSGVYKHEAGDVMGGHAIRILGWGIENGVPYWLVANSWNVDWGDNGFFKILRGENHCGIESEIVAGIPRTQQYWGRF

[5] = molecular target: T2, cathepsin B; test: Inhibition of rat cathepsin B at 1 uM using Z-FR-AMC as substrate preincubated for 5 mins followed by substrate addition and measured after 15 mins by microplate reader based assay relative to control; conditions: probe Z-FR-AMC

inhibition [1]: 36%
inhibition at 0.25 h, 1 µM [2]: 99.9%
inhibition at 0.25 h, 1 µM [3]: 99.9%
inhibition at 0.25 h, 1 µM [4]: 99.1%
inhibition at 0.25 h, 1 µM [5]: 100%
Structure (SMILES): CC(C)C[C@H](NC(=O)[C@H]1O[C@@H]1C(=O)O)C(=O)NCCCCN=C(N)N [E-64]
